Rows were chosen to be rich in hits. Some 2.8% of all compounds tested hit in one or more screens of this group.
E-selectin induc: E-selectin induction in HUVECs, primary screen, imaging, HUVEC, immunofluorescence imaging, single point | 260,000 compounds, 0.37% hits | activation, % at 7.58 µM | AID 686992, 2013 | normalized: neutral wells 0, TNF-alpha wells 100;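 active = mean E-selectin-positive cell signal at least 10% of the positive control, reached in at least 60% of replicates, without over 20% cell loss; inconclusive = no rule given, readout overlaps actives, possibly toxicity-flagged; inactive = the rest, including those meeting only one limit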
Target sequence (P16581 whole entry, looked up): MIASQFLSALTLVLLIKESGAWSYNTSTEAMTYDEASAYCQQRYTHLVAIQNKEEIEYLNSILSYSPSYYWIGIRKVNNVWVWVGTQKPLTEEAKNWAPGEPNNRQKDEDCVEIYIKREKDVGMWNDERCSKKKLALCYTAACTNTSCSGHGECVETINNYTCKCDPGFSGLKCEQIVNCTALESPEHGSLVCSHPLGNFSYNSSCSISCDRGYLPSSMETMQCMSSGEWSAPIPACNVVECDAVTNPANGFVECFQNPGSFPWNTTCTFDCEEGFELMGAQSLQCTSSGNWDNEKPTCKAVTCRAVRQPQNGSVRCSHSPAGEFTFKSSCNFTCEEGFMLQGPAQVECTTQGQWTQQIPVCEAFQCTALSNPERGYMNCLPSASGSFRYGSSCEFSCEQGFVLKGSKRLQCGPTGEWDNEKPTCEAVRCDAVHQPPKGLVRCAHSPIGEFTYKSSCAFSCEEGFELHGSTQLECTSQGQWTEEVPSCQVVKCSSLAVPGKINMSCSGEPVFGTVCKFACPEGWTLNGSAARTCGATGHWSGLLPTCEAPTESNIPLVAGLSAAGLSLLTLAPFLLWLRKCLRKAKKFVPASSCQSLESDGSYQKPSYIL
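Assay system: HUVEC primary endothelial cells. Input: 3,000 HUVEC seeded per well. Doses: one compound dose added by pin transfer. Read-out basis: % PE-positive cells. Benchmarks: TNF-alpha high, DMSO low. Detection: immunofluorescence imaging. Buffer or medium: EGM-2, gelatin.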
SIRT5 inh: SIRT5 desuccinylase inhibitors, primary screen, biochemical, fluorescence imaging, single point, set 5; AID 652115, 2013; NAD-dependent protein deacylase sirtuin-5, mitochondrial (Homo sapiens), Q9NXA8; inhibition, % at 15 µM; Purified SirT5, succinyl-peptide AMC, trypsin-coupled fluorescence; 330,000 compounds, 1.1% hits; in the data active = inhibition above about 15%; inconclusive = no clear call, values can overlap the other calls
DENV2 CPE: inhibitors of DENV2 cytopathic effect, primary screen, cell-based, plate reader, single concentration | CPE inhibition, % at 9.99 µM | DENV2-infected cells, cytopathic effect rescue | AID 651640, 2012 | 350,000 compounds, 1.7% hits; in the data active = CPE inhibition above about 20%, passing the limit was not always enough; inconclusive = no clear call, values can overlap the other calls; tested in BHK-21 cells
A number is an active result.

C/C=C/c1ccc([C@@H]2[C@H]3CN(S(=O)(=O)c4ccccc4)CCCCN3[C@H]2CO)cc1 was read as E-selectin induc inactive, SIRT5 inh inactive and DENV2 CPE inactive.
Screening CC(C)NC(=O)N1[C@H](CO)[C@H](c2ccccc2-c2ccc(F)cc2)[C@@H]1C#N returned E-selectin induc inactive, SIRT5 inh inactive and DENV2 CPE inactive.
For COc1ccc(OCCOc2ccc(S(=O)(=O)N3CCCC3)cc2C(N)=O)cc1 the results were SIRT5 inh inactive and DENV2 CPE inactive.
C[C@@H]1CN([C@@H](C)CO)C(=O)Cc2cc(NC(=O)CCCN(C)C)ccc2O[C@H]1CN(C)S(=O)(=O)c1cccs1 was read as E-selectin induc inactive and DENV2 CPE inconclusive.
`Cc1nn(Cc2ccc(Cl)cc2)c(C)c1NC(=O)c1ccc([N+](=O)[O-])cc1` gave SIRT5 inh inactive and DENV2 CPE 34.
Screening COc1ccccc1OCC(=O)Nc1ccc(S(=O)(=O)N2CCCC2)cc1 returned E-selectin induc inactive and DENV2 CPE inactive.
CC(C)(C(=O)N1CCC1(C)C(=O)Nc1ccccc1Br)c1ccccc1 (stereo unspecified) was read as E-selectin induc inactive, SIRT5 inh inactive and DENV2 CPE 24.7.
COc1ccc(CNC(=O)C(OC(=O)c2nsc(Cl)c2Cl)C(C)C)cc1 (stereo unspecified) was read as E-selectin induc inactive, SIRT5 inh inactive and DENV2 CPE inactive.
Screening O=C(NCC[C@@H]1CC[C@@H](NS(=O)(=O)c2cccc(F)c2)[C@@H](CO)O1)C1CCOCC1 returned E-selectin induc inactive, SIRT5 inh 38 and DENV2 CPE inactive.
For Cc1noc(C)c1NC(=O)N[C@@H]1CC[C@@H](CCNC(=O)C2CCCC2)O[C@@H]1CO the results were E-selectin induc inactive, SIRT5 inh inactive and DENV2 CPE inactive.
For CCCNC(=O)N1C[C@H](C)[C@@H](OC)CN(C)C(=O)c2ccc(NC(=O)C3CCC3)cc2OC[C@H]1C the results were E-selectin induc inactive, SIRT5 inh inactive and DENV2 CPE inactive.
`CCCCN1C(=O)/C(=C/C=C2\SCCN2C)SC1=S` gave E-selectin induc 38.5, SIRT5 inh inactive and DENV2 CPE inactive.
For O=C(Cc1cccnc1)N1CC2(C1)[C@H](c1ccccc1)[C@@H](CO)N2C(=O)C1CCC1 the results were E-selectin induc inactive and DENV2 CPE inactive.
Screening CN(C)S(=O)(=O)c1ccc(Cl)c(C(=O)Nc2nc3ccccc3[nH]2)c1 returned E-selectin induc 30, SIRT5 inh inactive and DENV2 CPE inactive.
`CO[C@@H]1CN(C)C(=O)c2ccc(NC(=O)Nc3cccc(F)c3)cc2OC[C@@H](C)N(C(=O)C2CC2)C[C@H]1C` gave E-selectin induc inactive.
Screening COc1ccc(-c2ccc(SCC(=O)c3cccs3)nn2)cc1 returned SIRT5 inh inactive and DENV2 CPE inactive.
Screening N#Cc1ccccc1NC(=O)C1SC(=Nc2ccccc2)C(C(=O)Nc2ccc(Cl)cc2)=C1N (stereo unspecified) returned SIRT5 inh inactive and DENV2 CPE inactive.
C[C@H]1CCCCO[C@H](CN(C)Cc2ccncc2)[C@@H](C)CN([C@@H](C)CO)C(=O)c2cc(NC(=O)Nc3ccc(F)cc3)ccc2O1 was read as E-selectin induc inactive and DENV2 CPE inactive.
For COc1ccc(S(=O)(=O)N(C)C[C@@H]2Oc3ccc(NC(=O)Nc4ccc5c(c4)OCO5)cc3CC(=O)N([C@@H](C)CO)C[C@H]2C)cc1 the results were E-selectin induc inactive, SIRT5 inh inactive and DENV2 CPE 31.0.
Screening COc1ccc2c3c([nH]c2c1)[C@@H](CO)N(Cc1cccnc1)CC31CN(C(=O)c2cccnc2)C1 returned E-selectin induc inactive, SIRT5 inh inactive and DENV2 CPE inactive.
Screening CC(C)(C)OC(=O)N1CCC[C@H]1c1nnc(SCc2ccc(Cl)cc2)o1 returned E-selectin induc inactive, SIRT5 inh inactive and DENV2 CPE inactive.
Screening C[C@@H]1CN([C@@H](C)CO)C(=O)c2cc(NC(=O)CCN3CCOCC3)ccc2O[C@H]1CN(C)Cc1ccc(Cl)c(Cl)c1 returned E-selectin induc inactive, SIRT5 inh inactive and DENV2 CPE inactive.
Screening COc1ccc(S(=O)(=O)N2CCC3(CC2)CN(C(=O)c2cccnc2)[C@H](CO)c2c3c3ccc(OC)cc3n2C)cc1 returned E-selectin induc inactive, SIRT5 inh inactive and DENV2 CPE inactive.
For C[C@H](CO)N1C[C@H](C)[C@H](CN(C)C(=O)c2ccc3c(c2)OCO3)Oc2ncc(C#CCN(C)C)cc2C1=O the results were E-selectin induc inactive, SIRT5 inh inactive and DENV2 CPE 24.9.
For N=C1/C(=C\c2ccc(-c3cccc(Cl)c3)o2)C(=O)N=C2SC=C(c3ccccc3)N12 the results were SIRT5 inh inactive and DENV2 CPE 67.
O=C1C2C=C(I)[C@H](C[C@@H]2OCCCCCCO)[C@@]12CO2 was read as SIRT5 inh inactive and DENV2 CPE inactive.
`O=C(N[C@H]1CC[C@@H](CCNC(=O)C2CCOCC2)O[C@H]1CO)c1ccccn1` gave E-selectin induc inactive, SIRT5 inh inactive and DENV2 CPE inactive.
`C[C@H]1CN([C@@H](C)CO)C(=O)c2cc(NS(=O)(=O)c3cccs3)ccc2O[C@H]1CN(C)C(=O)Nc1cccc2ccccc12` gave E-selectin induc inactive, SIRT5 inh inactive and DENV2 CPE inactive.
CN1CCN(C(=O)C[C@H]2CC[C@H]3[C@@H](COC[C@@H](O)CN3S(=O)(=O)c3cccc(Cl)c3)O2)CC1 was read as E-selectin induc inactive, SIRT5 inh inactive and DENV2 CPE 76.
`C[C@@H]1CN([C@H](C)CO)C(=O)c2cc(NC(=O)CCCCCC(=O)Nc3ccccc3N)ccc2O[C@@H]1CN(C)Cc1ccc(Cl)c(Cl)c1` gave E-selectin induc inactive, SIRT5 inh 24 and DENV2 CPE inactive.
For COc1ccc(S(=O)(=O)Nc2cccc3c2O[C@H](CN(C)Cc2ccc(Cl)c(Cl)c2)[C@H](C)CN([C@@H](C)CO)C3=O)cc1 the results were E-selectin induc inactive.
`COc1ccc2c3c([nH]c2c1)[C@@H](CO)N(C(=O)c1ccccc1)CC31CN(C)C1` gave E-selectin induc inactive and DENV2 CPE inactive.
For O=C(CN(CC1CCCO1)C(=O)CNS(=O)(=O)c1ccccc1)NCc1ccc(F)cc1 (stereo unspecified) the results were E-selectin induc 26.3, SIRT5 inh inactive and DENV2 CPE inactive.
COCCOC(=O)N1C(=O)[C@@]2(c3ccccc31)[C@H](c1ccccc1OCCO)N1[C@H](c3ccccc3)[C@H](c3ccccc3)OC(=O)[C@H]1[C@@H]2C(N)=O was read as SIRT5 inh inactive and DENV2 CPE inactive.
For O=C(N[C@H]1CC[C@H](CCn2cc(-c3ccccn3)nn2)O[C@@H]1CO)c1ccccc1 the results were E-selectin induc inactive, SIRT5 inh inactive and DENV2 CPE inactive.

High-throughput results: PubChem, Broad Institute
